In article PMC4371781 (Biochemistry, 2015):
Where a SMILES comes first, the peptide text is derived from it. Primed or numbered codes have the meaning given here. The star is where a group is joined. FITC = O=C1OC2(c3ccc(O)cc3Oc3cc(O)ccc32)c2ccc(NC(=S)*)cc21; FITC′ = fluorescein; Ahx = NCCCCCC(=O)O

How the values were obtained:
[1] = target: T1, RbAB (pocket domain of Rb) (Homo sapiens, UniProt P06400, A635F/DEL582-633/S634E); test: Competition-based ITC; format: binding
T1 sequence (P06400 with tags, fused parts or gaps DEL582-633/S634E/A635F limits assumed): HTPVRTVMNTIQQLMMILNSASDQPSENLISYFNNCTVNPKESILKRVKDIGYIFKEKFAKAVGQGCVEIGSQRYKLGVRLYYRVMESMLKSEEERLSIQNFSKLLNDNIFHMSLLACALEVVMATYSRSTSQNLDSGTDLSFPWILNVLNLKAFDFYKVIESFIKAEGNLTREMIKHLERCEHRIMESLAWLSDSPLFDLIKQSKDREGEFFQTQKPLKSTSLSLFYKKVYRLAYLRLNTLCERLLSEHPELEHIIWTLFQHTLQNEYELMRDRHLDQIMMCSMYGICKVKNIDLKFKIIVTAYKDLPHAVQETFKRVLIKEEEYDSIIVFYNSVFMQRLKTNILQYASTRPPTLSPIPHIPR
How it was run: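 RbAB (Rb residues 372–581 and 636–787 joined by an EF linker, GS N-terminus) was expressed as a GST fusion in E. coli and thrombin-cleaved. At 25 °C in 20 mM Tris pH 7.5, 140 mM NaCl and 2 mM β-mercaptoethanol, the RIZ 297–341 fragment (1154 or 984 μM) was titrated into RbAB (20 or 9 μM). RbAB was pre-mixed with excess competitor: 650 μM FITC-RIZ(254–267) or 459 μM RIZ 197–269 fragment. Kd was derived from the apparent association constant with a competition equation.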

[2] = target: T1, RbAB (pocket domain of Rb); test: Fluorescence anisotropy, direct binding assay
How it was run: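 Assays ran in PBS pH 7.5 with 2.5 mM DTT. Labelled peptide was held constant while RbAB was varied: 0.33 μM FITC-RIZ(254–267) at 25 °C, or 0.40 μM FITC-RIZ(309–319) at 20 °C. FITC was attached at the N-terminus via an aminohexanoyl spacer, with amidated C-termini. TCSPC steady-state anisotropy was corrected with a bound/free quantum-yield ratio (0.65 μM peptide ± 32.5 μM RbAB). Kd was fitted by nonlinear least squares with 95% confidence intervals.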

[3] = target: T1, RbAB (pocket domain of Rb); test: NMR-monitored titration, 1H–15N HSQC of 15N-labeled RIZ constructs with RbAB; format: binding; conditions: for residues most affected by RbAB binding (loss of HSQC peak volume): 1H–15N HSQC, PBS pH 7.5, 2.5 mM DTT, 25 °C
[4] = target: HDAC1 LXCXE-like sequence LXCXE-like sequence (Homo sapiens) (UniProt Q13547); conditions: cited from earlier work
[5] = target: T1, RbAB (pocket domain of Rb); test: Isothermal titration calorimetry, direct binding of RbAB
How it was run: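 RbAB (GST-fusion from E. coli, thrombin-cleaved) was injected stepwise into the cell at 25 °C in 20 mM Tris pH 7.5, 140 mM NaCl and 2 mM β-mercaptoethanol. Titrations were 486 μM RbAB into 28 μM full acidic region (AR), and 524 μM RbAB into 39 μM RIZ 197–269 or 48 μM RIZ 297–341 fragment. Heats of binding were recorded and fitted to a single-binding-site model.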

[6] = NMR structural characterization of AR; format: physicochemical
[7] = target: T2, AR-N (N-terminal part of the acidic region of RIZ, residues 197-269) (human, UniProt Q13029 197-269); test: ITC
T2 sequence: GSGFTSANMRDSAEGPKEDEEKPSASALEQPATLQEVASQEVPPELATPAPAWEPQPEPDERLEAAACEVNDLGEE

[8] = target: T2, AR-N (N-terminal part of the acidic …); test: fluorescence polarisation
FITC-RIZ(254-267) = target: T3, FITC-RIZ(254-267) (human); test: fluorescence polarisation
T3 peptide: {FITC′-Ahx}-ERLEAAACEVNDLG-NH2

FITC-RIZ(309-319) = target: T4, FITC-RIZ(309-319) (human, SMILES …); test: fluorescence polarisation
T4 peptide: {FITC-Ahx}-EIRCDEKPEDL-NH2

[9] = from 13Cα, 13Cβ, 1Hα chemical shifts, PBS pH 7.5, 25 °C

CC(C)C[C@H](NC(=O)[C@H](CC(=O)O)NC(=O)[C@H](CC(N)=O)NC(=O)[C@@H](NC(=O)[C@H](CCC(=O)O)NC(=O)[C@H](CS)NC(=O)[C@H](C)NC(=O)[C@H](C)NC(=O)[C@H](C)NC(=O)[C@H](CCC(=O)O)NC(=O)[C@H](CC(C)C)NC(=O)[C@H](CCCNC(=N)N)NC(=O)[C@H](CCC(=O)O)NC(=O)CCCCCNC(=S)Nc1ccc2c(c1)C(=O)OC21c2ccc(O)cc2Oc2cc(O)ccc21)C(C)C)C(=O)NCC(N)=O [FITC-RIZ(254–267)] ({FITC-Ahx}-ERLEAAACEVNDLG-NH2)
Kd [1]: 70 ± 10 µM | Kd [2]: ~170 µM

EIRCDEKPEDL [peptide containing the IRCDE motif]
effect of competitor peptide on AR signals in presence of RbAB ([3]; 86 μM 15N-labeled AR, ~2-fold molar excess RbAB, 34-fold molar excess of RIZ(309–319) peptide, PBS pH 7.5, 25 °C): the intensity of all AR signals was restored

CC[C@H](C)[C@H](NC(=O)[C@H](CCC(=O)O)NC(=O)CCCCCNC(=S)Nc1ccc2c(c1)C(=O)OC21c2ccc(O)cc2Oc2cc(O)ccc21)C(=O)N[C@@H](CCCNC(=N)N)C(=O)N[C@@H](CS)C(=O)N[C@@H](CC(=O)O)C(=O)N[C@@H](CCC(=O)O)C(=O)N[C@@H](CCCCN)C(=O)N1CCC[C@H]1C(=O)N[C@@H](CCC(=O)O)C(=O)N[C@@H](CC(=O)O)C(=O)N[C@@H](CC(C)C)C(N)=O [FITC-RIZ(309–319)] ({FITC-Ahx}-EIRCDEKPEDL-NH2)
Kd [2]: ~0.36 µM

Rb pocket domain pocket domain (from UniProt P06400)
Kd [4]: 10 µM

B1: AR-N: recombinant protein, residues 197–269 (FTSA⋯LGEE) of RIZ preceded by three extraneous amino acids (GSG) (protein)
chain: GSGFTSANMRDSAEGPKEDEEKPSASALEQPATLQEVASQEVPPELATPAPAWEPQPEPDERLEAAACEVNDLGEE
modifications: left off: GST, N-terminal, cleaved
heat/enthalpy of binding to RbAB (in words) ([5]; ITC, 25 °C, Tris pH 7.5): little or no heat is released | residues most affected by RbAB binding (loss of HSQC peak volume) [3]: Residues 255–267 in AR-N

B2: AR: recombinant AR protein, residues 197–341 of human RIZ (FTSA⋯TPAM) preceded by four extraneous amino acids (GSPE) (protein)
chain: GSPEFTSANMRDSAEGPKEDEEKPSASALEQPATLQEVASQEVPPELATPAPAWEPQPEPDERLEAAACEVNDLGEEEEEEEEEDEEEEEDDDDDELEDEGEEEASMPNENSVKEPEIRCDEKPEDLLEEPKTTSEETLEDCSEVTPAM
modifications: left off: GST, end not stated, cleaved
affinity for pocket domain of Rb (in words) ([5]; purified components, ITC and fluorescence anisotropy): submicromolar affinity | residues most affected by RbAB binding (loss of HSQC peak volume) [3]: Residues 306–322 ([…]) were the most affected by RbAB binding | exchange between free and bound forms with RbAB ([3]; 15N-labeled AR, increasing RbAB, PBS pH 7.5, 25 °C): consistent with exchange between the free and bound forms on an intermediate time scale | specificity of binding to RbAB ([3]; displacement by large excess of peptide containing IRCDE motif): AR binding to RbAB is specific | structural state in solution ([6]; NMR, PBS pH 7.5, 2.5 mM DTT, 25 °C): consistent with AR being intrinsically disordered | SSP scores: virtually no residues higher than [6, 9]: ≤ 0.2 | SSP scores: virtually no residues lower than [6, 9]: ≥ −0.2

B3: RbAB (pocket domain of the retinoblastoma protein, cyclin boxes A and B joined by a two-residue linker) (domain or fragment, human)
chain: GSHTPVRTVMNTIQQLMMILNSASDQPSENLISYFNNCTVNPKESILKRVKDIGYIFKEKFAKAVGQGCVEIGSQRYKLGVRLYYRVMESMLKSEEERLSIQNFSKLLNDNIFHMSLLACALEVVMATYSRSTSQNLDSGTDLSFPWILNVLNLKAFDFYKVIESFIKAEGNLTREMIKHLERCEHRIMESLAWLSDSPLFDLIKQSKDREGEFFQTQKPLKSTSLSLFYKKVYRLAYLRLNTLCERLLSEHPELEHIIWTLFQHTLQNEYELMRDRHLDQIMMCSMYGICKVKNIDLKFKIIVTAYKDLPHAVQETFKRVLIKEEEYDSIIVFYNSVFMQRLKTNILQYASTRPPTLSPIPHIPR
Kd [7]: 45 ± 20 µM | Kd [8]: 90 µM | Kd (FITC-RIZ(254-267)): 170 µM | Kd (FITC-RIZ(309-319)): 360 nM
